Results pooled from the literature.
Compare with care: the assays were run in different laboratories.
Organism: Klebsiella pneumoniae
Effect on: microbial growth

| Structure (SMILES) | assay | system | setting | MIC |
| --- | --- | --- | --- | --- |
| Cn1c(SCc2ccc(Cl)cc2)nnc1-c1cncc(C#Cc2ccccc2)c1 |  |  |  | ≥ 20 µg/mL |
| NC1CCc2c1[nH]c1ccc(Cl)c(Cl)c21 (stereo not drawn) | broth dilution | ATCC10031 |  | 8 µg/mL |
| O=C1CN(/N=C/c2ccc([N+](=O)[O-])o2)C(=O)N1 | broth dilution | ATCC700603 |  | 320 µM |
| Cc1c(CN(C)C(=O)/C=C/c2cnc3c(c2)CC(CCN)C(=O)N3)oc2ccccc12.Cl (stereo not drawn) | broth dilution | BAA2473 |  | 16 µg/mL |
| CC1(C)S[C@@H]2[C@H](NC(=O)COc3ccccc3)C(=O)N2[C@H]1C(=O)O |  |  | 18 h, clinical isolate | > 128 µg/mL |
| CCCCCCC#Cc1cncc(-c2nnc(SCc3ccc([N+](=O)[O-])o3)n2C)c1 |  |  |  | ≥ 20 µg/mL |
| CC1=NN(CNC(=O)c2ccccn2)C(=O)C1=NNn1c(-c2ccccc2)nc2ccccc2c1=O | broth dilution |  | 24 h | 52 µM |
| CC(C)Oc1c(NC(=O)c2ccc(NC(=O)c3ccc(NC(=O)[C@H](CC(N)=O)NC(=O)c4ccc(NC(=O)c5ccc(C#N)cn5)cc4)cc3)c(OC(C)C)c2O)ccc(C(=O)O)c1O |  | DSM30104 |  | 4 µg/mL |
| CN(C)Cc1ccc2c(N(C)C)c3c(c(O)c2c1)C(=O)C1=C(O)[C@]2(O)C(=O)C(C(N)=O)=C(O)[C@@H](N(C)C)[C@@H]2C[C@@H]1C3 | broth dilution | ATCC13883 |  | 4 µg/mL |
| C/C(=C\C(=O)OCCCCCCCCC(=O)O)C[C@@H]1OC[C@H](C[C@@H]2O[C@H]2[C@@H](C)[C@H](C)O)[C@@H](O)[C@H]1O | broth dilution | ATCC700603 |  | 160 µM |
| NCCCNC1CCCCc2c1[nH]c1ccc(Br)cc21 (stereo not drawn) | broth dilution | ATCC10031 |  | 8 µg/mL |
| CN(C)[C@@H]1C(O)=C(C(N)=O)C(=O)[C@@]2(O)C(O)=C3C(=O)c4c(cc5ccc(-c6ccccc6)cc5c4O)C[C@H]3C[C@@H]12 | broth dilution | ATCC13883 |  | 32 µg/mL |
| CO/N=C(\C(=O)N[C@@H]1C(=O)N2C(C(=O)[O-])=C(C[N+]3(C)CCCC3)CS[C@H]12)c1csc(N)n1 | broth dilution | ATCC700603 |  | 1.3 µM |
| CCCCCCC#Cc1cncc(-c2nnc(SCc3ccc(C#N)cc3)n2C)c1 |  |  |  | ≥ 20 µg/mL |
| NC[C@H]1O[C@H](O[C@H]2[C@H](O)[C@@H](O[C@H]3O[C@H](CO)[C@@H](O)[C@H](N)[C@H]3O)[C@H](N)C[C@@H]2N)[C@H](N)C[C@@H]1O |  |  |  | 0.5 to 1 µg/mL |
| NC1CCCCc2c1[nH]c1cc(Cl)c(Cl)cc21 (stereo not drawn) | broth dilution | ATCC10031 |  | 2 µg/mL |
| CC1=NN(CNc2ccc(C(=O)O)cc2)C(=O)C1=NNn1c(-c2ccccc2)nc2ccccc2c1=O | broth dilution |  | 24 h | 50.5 µM |
| CN[C@@H]1[C@@H](O)[C@@H](O[C@@H]2[C@@H](O)[C@H](O[C@H]3OC(CNCCO)=CC[C@H]3N)[C@@H](N)C[C@H]2NC(=O)[C@@H](O)CCN)OC[C@]1(C)O |  |  |  | 0.25 to 0.5 µg/mL |
| CN[C@H](CC(C)C)C(=O)N[C@H]1C(=O)N[C@@H](CC(N)=O)C(=O)N[C@H]2C(=O)N[C@H]3C(=O)N[C@H](C(=O)N[C@H](C(=O)O)c4cc(O)cc(O)c4-c4cc3ccc4O)[C@H](O)c3ccc(c(Cl)c3)Oc3cc2cc(c3O[C@@H]2O[C@H](CO)[C@@H](O)[C@H](O)[C@H]2O[C@H]2C[C@](C)(N)[C@H](O)[C@H](C)O2)Oc2ccc(cc2Cl)[C@H]1O | broth dilution | ATCC43816 |  | > 128 µM |
| CNC(=O)c1cc(Oc2ccc(NC(=O)Nc3ccc(Cl)c(C(F)(F)F)c3)cc2)ccn1 |  | DSM30104 |  | > 100 µM |

| Structure (SMILES) | assay | system | setting | MIC |
| --- | --- | --- | --- | --- |
| O=C(Nc1ccc(S(=O)(=O)c2nccs2)cc1)c1cc(N=Nc2nccs2)ccc1O | broth dilution |  |  | 100 µg/mL |
| NC[C@@H]1O[C@H](O[C@H]2[C@@H](O)[C@H](O[C@@H]3[C@@H](O)[C@H](N)C[C@H](N)[C@H]3O[C@H]3O[C@H](CO)[C@@H](O)[C@H](O)[C@H]3N)O[C@@H]2CO)[C@H](N)[C@@H](O)[C@@H]1O |  |  |  | 1 µg/mL |
| Cc1c(CN(C)C(=O)/C=C/c2cnc3c(c2)CC(NC(=O)OC(C)(C)C)C(=O)N3)oc2ccccc12 (stereo not drawn) | broth dilution |  |  | > 32 µg/mL |
| CC1=NN(CNc2c(O)c(S(=O)(=O)O)cc3ccccc23)C(=O)C1=NNn1c(-c2ccccc2)nc2ccccc2c1=O | broth dilution |  | 24 h | 83.7 µM |
| C[C@H]1COc2c(N3CCN(C)CC3)c(F)cc3c(=O)c(C(=O)O)cn1c23 | broth dilution | ATCC700603 |  | 0.16 µM |
| C/C(=C\c1ccc(C#N)cc1)C(=O)Nc1ccc(C(=O)N[C@@H](CC(N)=O)C(=O)Nc2ccc(C(=O)Nc3ccc(C(=O)Nc4ccc(C(=O)O)cc4)c(O)c3OC(C)C)cc2)cc1 |  | DSM30104 |  | > 64 µg/mL |
| C=C[C@]1(C)C[C@@H](OC(=O)CS[C@@H]2C[C@H]3CC[C@@H](C2)N3C)[C@]2(C)[C@H](C)CC[C@]3(CCC(=O)[C@H]32)[C@@H](C)[C@@H]1O | broth dilution | ATCC700603 |  | 160 µM |
| O=C1NN=C(N=Cc2ccccc2O)C1=NNn1c(-c2ccccc2)nc2ccccc2c1=O | broth dilution |  | 24 h | 55.4 µM |
| CC(C)(O/N=C(\C(=O)N[C@@H]1C(=O)N2C(C(=O)[O-])=C(C[n+]3ccccc3)CS[C@H]12)c1csc(N)n1)C(=O)O | broth dilution | ATCC10031 | 18 h | 2 µg/mL |
| CCCCCCC#Cc1cncc(-c2nnc(SCc3ccc(Cl)cc3)n2C2CC2)c1 |  |  |  | ≥ 20 µg/mL |
| CC(=O)O[C@H]1C[C@@]2(C)[C@@H](C[C@@H](O)[C@H]3[C@@]4(C)CC[C@@H](O)[C@@H](C)[C@@H]4CC[C@@]32C)/C1=C(\CCC=C(C)C)C(=O)O | broth dilution | ATCC700603 |  | 640 µM |
| O=C1NN=C(N=Cc2ccccc2)C1=NNn1c(-c2ccccc2)nc2ccccc2c1=O | broth dilution |  | 24 h | 114 µM |
| CCCCCC/C=C\CCCCCCCCCc1cc(O)cc(O)c1 | broth dilution | ATCC10031 |  | > 64 µg/mL |
| CC(=O)NCN1N=C(C)C(=NNn2c(-c3ccccc3)nc3ccccc3c2=O)C1=O | broth dilution |  | 24 h | 59.9 µM |
| CN(C)[C@@H]1C(O)=C(C(N)=O)C(=O)[C@@]2(O)C(O)=C3C(=O)c4c(cc5ccc(CN6CCCCC6)cc5c4O)C[C@H]3C[C@@H]12 | broth dilution | ATCC13883 |  | 4 µg/mL |
| CO[C@H]1/C=C/O[C@@]2(C)Oc3c(C)c(O)c4c(O)c(c(/C=N/N5CCN(C)CC5)c(O)c4c3C2=O)NC(=O)/C(C)=C\C=C\[C@H](C)[C@H](O)[C@@H](C)[C@@H](O)[C@@H](C)[C@H](OC(C)=O)[C@@H]1C | broth dilution | ATCC700603 |  | 10 µM |
| O=C(Nc1ccc(F)c(Cl)c1)c1cc(Cl)ccc1O | broth dilution | BAA1705 |  | > 64 µg/mL |
| CC(C)(O/N=C(\C(=O)N[C@@H]1C(=O)N2C(C(=O)[O-])=C(C[n+]3ccccc3)CS[C@H]12)c1csc(N)n1)C(=O)O | broth dilution | ATCC700603 |  | 5 µM |
| CN(C)[C@@H]1C(O)=C(C(N)=O)C(=O)[C@@]2(O)C(O)=C3C(=O)c4c(cc5ccc(-c6cccnc6)cc5c4O)C[C@H]3C[C@@H]12 | broth dilution | ATCC13883 |  | 32 µg/mL |
